Results on two molecules are retold here after ChEMBL document CHEMBL4138249, “Structure-activity analysis of CJ-15,801 analogues that interact with Plasmodium falciparum pantothenate kinase and inhibit parasite proliferation” (Eur J Med Chem, 2018).

What is called inhibition is the relative decrease from the control value, in per cent. The term IC50 denotes the concentration that gives 50% inhibition.

The nature of data set [1]: Selectivity index, ratio of cytotoxic concentration for human WI38 cells to IC50 for Plasmodium falciparum 3D7 infected in human erythrocytes in presence of 1 uM pantothenate. In kind it is toxicity, cell-based. Conditions: read-out: Selectivity Index.
A short description of data set [2]: Cytotoxicity against human WI38 cells assessed as inhibition of cell proliferation at 100 uM after 48 hrs by CellTiter-Glo assay relative to control. It counts as cell-based, WI-38. In a few lines:
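WI-38 proliferation measured over 48 h with compound at 100 μM; percent inhibition reported.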
Background: Cellular ATP, detected with luciferase, serves as a proxy for viable cell number.

Data set [3] deals with T1, Pantothenate kinase, putative (Plasmodium falciparum (isolate 3D7), UniProt Q8ILP4).
T1 sequence (Q8ILP4 whole entry): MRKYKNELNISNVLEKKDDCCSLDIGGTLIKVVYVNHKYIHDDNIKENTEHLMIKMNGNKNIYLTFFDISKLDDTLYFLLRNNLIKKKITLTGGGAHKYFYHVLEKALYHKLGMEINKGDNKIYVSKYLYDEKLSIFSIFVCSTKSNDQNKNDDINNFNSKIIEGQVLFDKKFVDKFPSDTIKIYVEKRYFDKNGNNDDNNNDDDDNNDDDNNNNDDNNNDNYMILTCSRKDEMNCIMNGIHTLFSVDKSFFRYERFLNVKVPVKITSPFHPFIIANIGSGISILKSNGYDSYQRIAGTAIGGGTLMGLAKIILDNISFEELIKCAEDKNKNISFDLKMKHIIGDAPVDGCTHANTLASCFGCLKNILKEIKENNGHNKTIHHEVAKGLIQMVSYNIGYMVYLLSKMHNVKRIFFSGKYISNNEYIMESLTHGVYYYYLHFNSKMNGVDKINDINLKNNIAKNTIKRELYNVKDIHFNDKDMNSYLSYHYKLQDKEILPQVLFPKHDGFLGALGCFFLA
Description: Inhibition of pantothenate kinase in Plasmodium falciparum 3D7 trophozoites using [14C]pantothenate as substrate after 15 mins by TopCount scintillation counting method. An outline of the steps: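 PanK activity in P. falciparum lysate with 1.8 μM [14C]pantothenate and increasing compound concentrations, 15 min incubation within the linear range. Percent inhibition from [14C]pantothenate phosphorylated versus no compound. 2–5 experiments in duplicate; mean ± range/2 or SEM.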

Data set [4] is described as follows: Cytotoxicity against HEK293 cells assessed as inhibition of cell proliferation at 100 uM after 96 hrs by CellTiter-Glo assay relative to control. It counts as cell-based. To be noted: human. In a few lines: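 HEK-293 proliferation measured over 96 h with compound at 100 μM; percent inhibition reported.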
Data set [5] has as its system Plasmodium falciparum. Description: Antimalarial activity against blood stage of Plasmodium falciparum in presence of pantothenate by [3H]hypoxanthine incorporation assay. It counts as functional, organism-based.
For data set [6], the system named is Plasmodium falciparum. The data set can be described thus: Antimalarial activity against Plasmodium falciparum 3D7 infected in human erythrocytes after 96 hrs in presence of 1 uM pantothenate by SYBR green fluorescence-based method. It counts as functional, organism-based. To be noted: 3D7, 96 h. In a few lines: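 Blood-stage parasites cultured 96 h in medium with 1 μM pantothenate across a range of compound concentrations; IC50 is the concentration giving 50% inhibition of proliferation. Each experiment run in triplicate, 2–7 independent experiments; mean ± range/2 (n = 2) or SEM (n = 3–7).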

Data set [7] can be described thus: Cysteine reactivity at pH 7.4 after 2 hrs by 1H NMR analysis. It counts as physicochemical. To be noted: pH 7.4, 2 h. An outline of the steps:
(§1)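 Compound mixed with glutathione or L-cysteine at pH 7.4 and monitored by NMR for 2 h. The first spectrum was acquired 15 min after mixing. N-ethylmaleimide served as a reactive Michael acceptor reference.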

Data set [8] is described as follows: Selectivity index, ratio of cytotoxic concentration for HEK293 cells to IC50 for Plasmodium falciparum 3D7 infected in human erythrocytes in presence of 1 uM pantothenate. To be noted: read-out: Selectivity Index. It counts as toxicity, cell-based.
The subject of data set [9] is Plasmodium falciparum. The data set can be described thus: Ratio of IC50 for Plasmodium falciparum 3D7 infected in human erythrocytes in presence of 100 uM pantothenate to IC50 for Plasmodium falciparum 3D7 infected in human erythrocytes in presence of 1 uM pantothenate. It counts as functional. An outline of the steps:
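Paired 96 h proliferation assays with parasites in medium containing 100 μM versus 1 μM pantothenate. Fold-increase = IC50 at 100 μM pantothenate divided by IC50 at 1 μM. Two independent experiments in triplicate; error is range/2.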

Data set [10] addresses T2, Pantothenate kinase, putative (Plasmodium falciparum (isolate 3D7)) (UniProt Q8ILP4).
T2 sequence (whole entry): T1 sequence (Q8ILP4 whole entry)
Description: Inhibition of pantothenate kinase in Plasmodium falciparum 3D7 trophozoites at 100 uM using [14C]pantothenate as substrate after 15 to 60 mins by TopCount scintillation counting method relative to control. In a few lines:
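[14C]Pantothenate phosphorylation by PanK in P. falciparum lysate with compound at 100 μM. Pantothenate was 1.8 μM for R-compounds and 1 μM for S-compounds. Incubation period was pre-set within the linear range; percent inhibition versus DMSO-only controls. 3–8 experiments in duplicate, SEM.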

Data set [11] is described as follows: Cysteine reactivity at pH 7.4 after 15 mins by 1H NMR analysis. It counts as physicochemical. To be noted: pH 7.4, 0.25 h. In a few lines:
as §1

Some results are limits rather than exact numbers.

On to `CC(C)(CO)[C@@H](O)C(=O)N/C=C/C(=O)O`, for which the selectivity ratio in [1] and in [8] was above 3 in each case. Also, the inhibition at 48 h, 100 µM in data set [2] is -23%. Moreover, the IC50 in data set [3] worked out at 14 µM; in [5], 39 µM; in data set [6], 36 µM. In addition, the inhibition at 96 h, 100 µM in [4] is -17%. Further, in [7], the Drug metabolism entry was “Metabolite_Notdetected”. Moreover, the “Ratio IC50” value in data set [9] was above 2.8. Moreover, in data set [10], the inhibition was found to be 87%.

With `CCN1C(=O)C=CC1=O` [N-ETHYLMALEIMIDE], the Drug metabolism result in data set [11] is on record as “Metabolite_Detected”.
